Test results: ChEMBL document CHEMBL1132594, “Discovery of 6-oxo-3-(2-phenylpyrazolo[1,5-a]pyridin-3-yl)-1(6H)- pyridazinebutanoic acid (FK 838): a novel non-xanthine adenosine A1 receptor antagonist with potent diuretic activity” (J Med Chem, 1999)
≈ marks a conversion by molar mass, not a printed value.

Legend:
Rattus norvegicus [1] = test: Diuretic activity was measured in saline (20mL/kg, po)-loaded rat as sodium output at 10 mg/kg dose po; type: functional, Urine
How it was run: (§1)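 Male Sprague–Dawley rats, food withheld 18 h, saline-loaded (20 mL/kg po), then given compound orally as a suspension in 0.5% methyl cellulose; vehicle-dosed controls. Urine collected over 6 h for volume (mL/kg), Na+ and K+ output (μequiv/kg). n = 3 (n = 1 for some vehicle groups); means ± SEM, significance vs vehicle at p < 0.05 / p < 0.01.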

Rattus norvegicus [2] = test: Diuretic activity was measured in saline (20mL/kg, po)-loaded rat as urine volume collected for 6 hr at 10 mg/kg dose po; type: functional; how it was run: as §1
Rattus norvegicus [3] = test: Diuretic activity was measured in saline (20mL/kg, po)-loaded rat as potassium output at 10 mg/kg dose po; type: functional, organism-based; parameters: dose 10 mg/kg; conditions: Urine; how it was run: as §1
Rattus norvegicus [4] = test: Diuretic activity was measured in saline (20mL/kg, po)-loaded rat as urine volume collected for 6 hr at 0.32 mg/kg dose po; type: functional; how it was run: as §1
[5] = Oral bioavailability in rat (fasted); type: ADME, organism-based; conditions: in vivo
How it was run: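 Fasted rats given a single oral dose of compound suspended in 0.5% methyl cellulose solution, 3.2 or 10 mg/kg depending on compound, n = 3–4 per group.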

Rattus norvegicus [6] = test: Diuretic activity was measured in saline (20mL/kg, po)-loaded rat as urine volume collected for 6 hr at 1 mg/kg dose po; type: functional; how it was run: as §1
Adenosine receptor A1 [7] = molecular target: T1, Adenosine receptor A1 (Rattus norvegicus, UniProt P25099); test: Adenosine A1 receptor binding using [3H][…] in rat cortical membranes; type: cell membranes
T1 sequence (P25099 whole entry): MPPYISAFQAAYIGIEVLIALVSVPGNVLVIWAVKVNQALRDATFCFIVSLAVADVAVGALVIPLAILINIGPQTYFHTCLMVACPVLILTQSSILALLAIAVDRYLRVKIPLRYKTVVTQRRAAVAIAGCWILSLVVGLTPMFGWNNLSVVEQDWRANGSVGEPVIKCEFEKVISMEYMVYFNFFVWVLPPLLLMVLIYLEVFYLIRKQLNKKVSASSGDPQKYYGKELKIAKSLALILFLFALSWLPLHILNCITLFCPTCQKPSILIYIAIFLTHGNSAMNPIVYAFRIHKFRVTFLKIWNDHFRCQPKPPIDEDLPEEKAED
How it was run: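 Displacement of [3H]DPCPX binding in rat cortical membranes. Values are means ± 95% confidence limits from at least three independent experiments.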

Rattus norvegicus [8] = test: Diuretic activity was measured in saline (20mL/kg, po)-loaded rat as sodium output at 3.2 mg/kg dose po; type: functional, Urine; how it was run: as §1
Rattus norvegicus [9] = test: Diuretic activity was measured in saline (20mL/kg, po)-loaded rat as urine volume collected for 6 h at 3.2 mg/kg dose po; type: functional; how it was run: as §1
Rattus norvegicus [10] = test: Diuretic activity was measured in saline (20mL/kg, po)-loaded rat as sodium output at 0.32 mg/kg dose po; type: functional, Urine; how it was run: as §1
Rattus norvegicus [11] = test: Diuretic activity was measured in saline (20mL/kg, po)-loaded rat as potassium output at 1 mg/kg dose po; type: functional, organism-based; parameters: dose 1 mg/kg; conditions: Urine; how it was run: as §1
Rattus norvegicus [12] = test: Diuretic activity was measured in saline (20mL/kg, po)-loaded rat as potassium output at 3.2 mg/kg dose po; type: functional, organism-based; parameters: dose 3.2 mg/kg; conditions: Urine; how it was run: as §1
Rattus norvegicus [13] = test: Diuretic activity was measured in saline (20mL/kg, po)-loaded rat as sodium output at 1 mg/kg dose po; type: functional, Urine; how it was run: as §1
[14] = solubility in water (ug/mL) at 37 degree C.; type: physicochemical; conditions: read-out: S
How it was run: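 Aqueous solubility measured in water at 37 °C; sodium salt form used for one compound.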

Adenosine receptor A1 [15] = molecular target: T2, Adenosine receptor A1 (Homo sapiens, UniProt P30542); test: Adenosine A1 receptor binding using [3H]DPCPX in human cortical membranes; type: cell membranes
T2 sequence (P30542 whole entry): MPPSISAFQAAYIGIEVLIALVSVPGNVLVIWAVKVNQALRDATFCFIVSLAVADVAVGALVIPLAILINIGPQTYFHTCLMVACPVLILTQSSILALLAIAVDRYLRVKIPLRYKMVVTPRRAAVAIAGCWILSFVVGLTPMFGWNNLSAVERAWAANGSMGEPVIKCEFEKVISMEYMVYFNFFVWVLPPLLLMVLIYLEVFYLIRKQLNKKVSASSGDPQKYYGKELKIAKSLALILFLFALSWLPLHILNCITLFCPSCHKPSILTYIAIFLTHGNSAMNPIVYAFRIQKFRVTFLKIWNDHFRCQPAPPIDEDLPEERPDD

Rattus norvegicus [16] = test: Diuretic activity was measured in saline (20mL/kg, po)-loaded rat as urine volume collected for 6 hr at 0.1 mg/kg dose po; type: functional; how it was run: as §1
Adenosine A2 receptor = Adenosine A2 receptor (Rattus norvegicus, UniProt P29276+P30543); test: Adenosine A2 receptor binding using [3H]CGS-21680 in rat striatal membranes; type: cell membranes, Striatum, Membrane
How it was run: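 Radioligand displacement of [3H]CGS 21680 from rat striatal membranes. Values are means ± 95% confidence limits from at least three independent experiments.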

Adenosine receptor A1 [17] = molecular target: T1, Adenosine receptor A1; test: Adenosine A1 receptor using [3H][…] in rat cortical membranes; type: cell membranes
[18] = molecular target: T3, Adenosine receptor A1 (Rattus norvegicus) (UniProt P25099)
T3 sequence (whole entry): T1 sequence (P25099 whole entry)

Rattus norvegicus [19] = test: Diuretic activity was measured in saline (20mL/kg, po)-loaded rat as urine volume collected for 6 hr at 0.032 mg/kg dose po; type: functional; how it was run: as §1
Rattus norvegicus [20] = test: Diuretic activity was measured in saline (20mL/kg, po)-loaded rat as sodium output at 0.1 mg/kg dose po; type: functional, Urine; how it was run: as §1
Rattus norvegicus [21] = test: Diuretic activity was measured in saline (20mL/kg, po)-loaded rat as sodium output at 0.032 mg/kg dose po; type: functional, Urine; how it was run: as §1

| SMILES | Na (Rattus norvegicus [1]) [u equiv kg-1] | Urine volume (Rattus norvegicus [2]) [mL/kg] | K (Rattus norvegicus [3]) [u equiv kg-1] | K (Rattus norvegicus [11]) [u equiv kg-1] | Na (Rattus norvegicus [13]) [u equiv kg-1] | other results |
| --- | --- | --- | --- | --- | --- | --- |
| CCCn1nc(-c2c(-c3ccccc3)nn3ccccc23)ccc1=O | 5510 | 36.8 | 972 |  |  |  |
| c1ccc(-c2nn3ccccc3c2-c2ccncc2)cc1 | 5110 | 34.2 | 975 |  |  |  |
| O=C(/C=C/c1c(-c2ccccc2)nn2ccccc12)N1CCCC[C@@H]1CCO [FK453] | 5820 | 44.4 | 1070 | 833 | 3290 | Urine volume (Rattus norvegicus [4]): 18 mL/kg; bioavailability [5]: 8.8%; Urine volume (Rattus norvegicus [6]): 24.6 mL/kg; Ki (Adenosine receptor A1 [7]): 0.49 nM; Na (Rattus norvegicus [8]): 4110 u equiv kg-1; Urine volume (Rattus norvegicus [9]): 31.9 mL/kg; Na (Rattus norvegicus [10]): 2350 u equiv kg-1; K (Rattus norvegicus [12]): 831 u equiv kg-1; solubility [14]: 11.9 µg/mL (≈ 0.0317 mM); Ki (Adenosine receptor A1 [15]): 0.49 nM |
| O=C(O)CCn1nc(-c2c(-c3ccccc3)nn3ccccc23)ccc1=O | 5260 | 31.4 | 901 | 790 | 3350 | Urine volume (Rattus norvegicus [6]): 19.1 mL/kg; Na (Rattus norvegicus [8]): 4860 u equiv kg-1; Urine volume (Rattus norvegicus [9]): 28.1 mL/kg; K (Rattus norvegicus [12]): 904 u equiv kg-1 |
| O=C(O)CCCCn1nc(-c2c(-c3ccccc3)nn3ccccc23)ccc1=O | 4510 | 36.3 | 977 |  |  |  |
| O=C(O)CCCn1nc(-c2c(-c3ccccc3)nn3ccccc23)ccc1=O | 5680 |  | 1150 | 967 | 5260 | bioavailability [5]: 78%; Urine volume (Rattus norvegicus [16]): 26.4 mL/kg; Log Ki (Adenosine A2 receptor): -5.92; Ki (Adenosine receptor A1 [17]): 6.61 nM; Urine volume [18]: 26.4 mL/kg; Urine volume (Rattus norvegicus [19]): 15.6 mL/kg; solubility [14]: 10000 µg/mL (≈ 26.7 mM); Na (Rattus norvegicus [20]): 3860 u equiv kg-1; Na (Rattus norvegicus [21]): 2390 u equiv kg-1; UV (Rattus norvegicus [2]): 38.6 mL/kg |
| Oc1ccc(-c2c(-c3ccccc3)nn3ccccc23)nn1 | 4640 | 33.3 | 826 |  |  |  |
| O=c1ccc(-c2c(-c3ccccc3)nn3ccccc23)nn1CCCO | 5160 | 37.9 | 964 |  |  |  |
| c1ccc(-c2nn3ccccc3c2-c2ccnnc2)cc1 | 5110 | 38 | 907 | 569 | 2800 | Urine volume (Rattus norvegicus [6]): 23.8 mL/kg; Na (Rattus norvegicus [8]): 3770 u equiv kg-1; Urine volume (Rattus norvegicus [9]): 29.5 mL/kg; K (Rattus norvegicus [12]): 667 u equiv kg-1 |
| Cn1nc(-c2c(-c3ccccc3)nn3ccccc23)ccc1=O | 4870 | 30 | 891 |  |  |  |
| O=c1ccc(-c2c(-c3ccccc3)nn3ccccc23)nn1CCO | 5930 | 40.4 | 942 |  |  |  |
